According to ChEMBL document CHEMBL1143563, “Enantiospecificity of glutamate carboxypeptidase II inhibition” (J Med Chem, 2005):

Key:
Rattus norvegicus = species: Rattus norvegicus; test: Neuroprotective effect against ischemic injury with median effective concentration in rat; assay type: functional
Summary of the method: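 Cerebral ischemia was simulated in a cell culture model by exposing rat cortical cultures to potassium cyanide and 2-deoxyglucose. Neuroprotection against this injury was reported as a median effective concentration.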

[1] = In vitro inhibition of N-acetyl-L-aspartyl-[3H]L-glutamate binding to Glutamate carboxypeptidase II
Summary of the method: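 Purified recombinant GCP II was incubated with radiolabelled substrate N-acetyl-L-aspartyl-[3H]-L-glutamate, and inhibition was reported as IC50. Values are mean ± SD of at least triplicate experiments; where only two experiments were run, the value is the mean of the duplicates.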

SMILES	EC50 (Rattus norvegicus)	IC50 [1]
O=C(O)CC[C@H](CP(=O)(O)O)C(=O)O	0.2 nM	
O=C(O)CC[C@@H](CP(=O)(O)Cc1c(F)c(F)c(F)c(F)c1F)C(=O)O	410 nM	1400 nM
O=C(O)CC[C@@H](CP(=O)(O)O)C(=O)O	70 nM	
O=C(O)CC[C@H](CP(=O)(O)Cc1c(F)c(F)c(F)c(F)c1F)C(=O)O	4.1 nM	34 nM
O=C(O)CCC(CP(=O)(O)O)C(=O)O (centres undefined)	1.2 nM	
O=C(O)CCC(CCCS)C(=O)O (racemic)	13 nM	
O=C(O)CCC(CP(=O)(O)Cc1c(F)c(F)c(F)c(F)c1F)C(=O)O (racemic)	9.5 nM	
